Experimental data: publication PMC3217170 (Biochimica et biophysica acta, 2011)

Key:
PKCθ / 14-3-3γ = test: Co-IP association of PKCθ with 14-3-3γ; assay type: cell-based, rat; details: CCK 10 nM or TPA 1 μM, data not shown
PKCθ / Lyn = test: Co-IP association of PKCθ with Lyn; assay type: cell-based, rat; details: 2.5 min, 3 independent experiments
PKCθ / Akt = test: Co-IP association of PKCθ with Akt; assay type: cell-based, rat; details: CCK 10 nM or TPA 1 μM, 2.5 min, 3 independent experiments
PKCθ = PKCθ translocation to membranes; assay type: cell-based, rat; details: CCK, 1 min incubation; p<0.05; mean±S.E., 5 independent experiments
How it was run: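 Acini stimulated with CCK for 1 min or TPA for 5 min, then homogenized in Tris pH 7.5 buffer with EGTA/EDTA, vanadate, PMSF and protease inhibitors. The cleared supernatant was spun at 60,000×g for 30 min at 4 °C. The membrane pellet was washed, solubilized in Triton/deoxycholate buffer, sonicated and spun at 10,000×g. Western blot used anti-PKCθ; calpain and E-cadherin served as fraction markers. Results given as % control; 5 experiments.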

[1] = system: PKCθ (pT538) in pancreatic acini; test: PKCθ T538 phosphorylation in rat pancreatic acini; assay type: cell-based
PKCθ / p85 PI3K = test: Co-IP association of PKCθ with p85 PI3K; assay type: cell-based, rat
How it was run: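 Rat acini stimulated with CCK 10 nM or TPA 1 μM, then lysed in CelLytic buffer with vanadate, PMSF and protease inhibitors. Lysate (750 μg/ml) incubated overnight at 4 °C with 4 μg antibody and protein G-agarose. Immunoprecipitates washed with PBS, then analysed by SDS-PAGE and Western blotting.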

PKCδ = details: pancreatic acinar cells, cited from earlier work
[2] = system: pancreatic acini (amylase secretion); test: Amylase release from pancreatic acini; assay type: cell-based, rat; details: 15 minutes, basal 1.7±0.2, mean±S.E., 6 experiments
How it was run: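 Rat pancreatic acini from collagenase digestion; 2 h preincubation ± 20 μM PKCθ pseudosubstrate in HEPES-buffered (pH 7.45) standard incubation solution, then 15 min with secretagogue. Medium amylase measured with Phadebas reagent and expressed as % of total cellular amylase released during incubation. Means±S.E.; paired Student's t-test.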

CCKA receptor = CCKA receptor mediation of PKCθ T538 phosphorylation in pancreatic acini; assay type: cell-based, rat; details: from CCK-JMV versus CCK maximal effect
PKCmu (PKD1) = details: pancreatic acinar cells; no reference printed at this sentence; cited from earlier work
PKCθ / tubulin = test: Co-IP association of PKCθ with tubulin; assay type: cell-based, rat
How it was run: (§1)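 Rat pancreatic acini are dispersed by collagenase and preincubated 2 hrs at 37 °C in HEPES (pH 7.45) incubation solution, then left unstimulated or given CCK (10 nM) or TPA (1 μM). Cells are lysed in CelLytic buffer with vanadate, PMSF and protease inhibitors. Lysate (750 μg/ml) is immunoprecipitated overnight at 4 °C with 4 μg anti-PKCθ plus protein G-agarose, PBS-washed, then analysed by SDS-PAGE/Western blot; ≥3 experiments.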

PYK2/CAKβ = details: pancreatic acinar cells; ref [17]; cited from earlier work
pT538 PKCθ = test: PKCθ immunofluorescence-cytochemistry; assay type: cell-based, rat; details: TPA 1 μM or CCK 10 nM, 10 minutes; 4 independent experiments
How it was run: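 Acini left untreated or given TPA 1 μM or CCK 10 nM for 10 min, then washed, fixed, permeabilized and cytocentrifuged onto poly-L-lysine slides. Labelled overnight at 4 °C with rabbit anti-pT538 PKCθ and mouse anti-E-cadherin (1:500), detected with Alexa 488/555 secondaries, nuclei stained with DAPI. Isotype-matched primary as negative control; 4 experiments.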

PKCθ / RafA = test: Co-IP association of PKCθ with RafA; assay type: cell-based, rat; details: 2.5 min, 3 independent experiments
PKCθ / RafC = test: Co-IP association of PKCθ with RafC; assay type: cell-based, rat; details: 2.5 min, 3 independent experiments
Lyn = details: pancreatic acinar cells; ref [64]; cited from earlier work
PKD (pS744/748) = test: PKD phosphorylation stimulated by CCK or TPA; assay type: cell-based, rat; details: CCK 10 nM, 2.5 min, no inhibitor; p<0.05
How it was run: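 Collagenase-dispersed rat acini preincubated 3 h ± 20 μM PKCθ pseudosubstrate, then CCK (10 nM, 2.5 min) or TPA (1 μM, 5 min), and lysed. Equal protein Western-blotted for pY311 PKCδ, pS744/748 PKD, pS338 RafC or pY416 Src, with total PKCθ and α/β tubulin as loading controls. Bands quantified by densitometry in the linear range. ≥3 experiments; mean±SEM; paired t-test.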

PKCθ / MALT-1 = test: Co-IP association of PKCθ with MALT-1; assay type: cell-based, rat; details: CCK 10 nM or TPA 1 μM, data not shown
PKCθ / RafB = test: Co-IP association of PKCθ with RafB; assay type: cell-based, rat
How it was run: as §1

PKCθ / Cbl = test: Co-IP association of PKCθ with Cbl; assay type: cell-based, rat; details: CCK 10 nM or TPA 1 μM, data not shown
CrKII = details: pancreatic acinar cells; ref [66]; cited from earlier work
phospholipase D = details: pancreatic acinar cells; ref [67]; cited from earlier work
PI-3 kinase = details: pancreatic acinar cells; ref [67]; cited from earlier work

Q: Which results are given for “COOH-terminal octapeptide of cholecystokinin [CCK]”?
A: association of PKCθ with 14-3-3γ (PKCθ / 14-3-3γ): but not with MALT-1, Bcl-10, 14-3-3γ or Cbl; association of PKCθ with Lyn (PKCθ / Lyn; CCK 10 nM or TPA 1 μM): increase in the association; direct association of PKCθ with Lyn at low CCK concentration or with CCK-JMV (PKCθ / Lyn; CCK 0.1–1–10 nM or CCK-JMV): observed also at low CCK concentration; association of PKCθ with Akt (PKCθ / Akt): increase in the association; membrane associated PKCθ (PKCθ): 216±34 % of control; maximal stimulation of T538 phosphorylation of PKCθ ([1]; 10 nM, 1 minute, 4–5 independent experiments, mean±S.E.): 239±25 % of control; concentration of maximal effect, T538 PKCθ phosphorylation ([1]; dose-response, 1 minute): 10 nM; stimulation of PKCθ phosphorylation (pT538), secretagogues ([1]; isolated rat pancreatic acini, 5 minutes, Western blot, 5 independent experiments): stimulated a significant increase; lowest concentration with detectable T538 PKCθ phosphorylation ([1]; pancreatic acinar cells): 0.1 nM; EC50 ([1]; read-out: half-maximal effect (EC50), T538 PKCθ phosphorylation, dose-response, 1 minute, 4–5 independent experiments, GraphPad 5.0): 0.174 ± 0.008 nM; tmax of pT538 PKCθ phosphorylation ([1]; time course, 5 independent experiments): 0.78±0.08 min; pT538 PKCθ phosphorylation, maximum at about 1 min ([1]; time course, 1 min, 5 independent experiments, mean±S.E.): 197±19 % of control; pT538 PKCθ phosphorylation at 30 min ([1]; time course, 30 min, 5 independent experiments, mean±S.E.): 145±11 % of control; association of PKCθ with p85 PI3K (PKCθ / p85 PI3K): but not an association with p85 PI3K; CCK concentration required to fully activate PKCδ (PKCδ; no reference printed at this sentence): 100 nM; CCKA receptor state mediating PKCδ activation (PKCδ; ref [14]): mediated only through activation of the low affinity CCKA receptor state; Amylase secretion (% total), −PKCθ inhibitor ([2]; CCK 0.03 nM): 5.1±0.8 % total; Amylase secretion (% total), −PKCθ inhibitor ([2]; CCK 0.1 nM): 7.1±0.6 % total; Amylase secretion (% total), −PKCθ inhibitor ([2]; CCK 100 nM): 4.5±0.4 % total; CCK stimulation of PKCθ activation mediated by the high affinity state CCKA receptor (CCKA receptor): 30%; CCK concentration for maximal PKCmu (PKD1) activation (PKCmu (PKD1)): 10 nM; association of PKCθ with tubulin (PKCθ / tubulin): but not an association with p85 PI3K, PKD1, RafB, Bcl-10, Cbl, MALT-1, tubulin; share of maximal PYK2/CAKβ activation due to high affinity CCKA receptor state (PYK2/CAKβ): 20%; phosphoT538 PKCθ in the membrane (immunofluorescence) (pT538 PKCθ): increased in the membrane; association of PKCθ with RafA (PKCθ / RafA; CCK 10 nM or TPA 1 μM): increase in the association; direct association of PKCθ with RafA at low CCK concentration or with CCK-JMV (PKCθ / RafA; CCK 0.1–1–10 nM or CCK-JMV): observed also at low CCK concentration; association of PKCθ with RafC (PKCθ / RafC; CCK 10 nM or TPA 1 μM): increase in the association; direct association of PKCθ with RafC at low CCK concentration or with CCK-JMV (PKCθ / RafC; CCK 0.1–1–10 nM or CCK-JMV): observed also at low CCK concentration; share of Lyn activation due to high affinity CCKA receptor state (Lyn): 60%; phosphorylation of PKD stimulated by CCK (PKD (pS744/748)): 19.4±3.69 folds over control; association of PKCθ with MALT-1 (PKCθ / MALT-1): but not with MALT-1, Bcl-10, 14-3-3γ or Cbl; association of PKCθ with RafB (PKCθ / RafB): but not an association with p85 PI3K, PKD1, RafB; association of PKCθ with Cbl (PKCθ / Cbl): but not with MALT-1, Bcl-10, 14-3-3γ or Cbl; CCKA receptor state mediating CrKII phosphorylation (CrKII): mediated only through activation of the low affinity CCKA receptor state; CCKA receptor state mediating phospholipase D activation (phospholipase D): mediated entirely by the activation of the high affinity receptor state; CCKA receptor state mediating PI-3 kinase activation (PI-3 kinase): mediated entirely by the activation of the high affinity receptor state
